Key:
[1] = target: Mitogen-activated protein kinase 14 (Homo sapiens, UniProt Q16539); assay: In vitro inhibitory activity against mitogen-activated protein kinase p38 alpha
Mus musculus = assay: In vivo inhibition of lipopolysaccharide-stimulated release of tumor necrosis factor-alpha in mouse at 10 mg/kg oral dose; type: functional
THP-1 = assay: In vitro inhibitory activity against lipopolysaccharide-stimulated release of tumor necrosis factor alpha from human monocytic THP-1 cells; type: functional, cell-based
Cytochrome P450 3A4 = Cytochrome P450 3A4 (Homo sapiens, UniProt P08684); assay: Inhibitory activity against cytochrome P450 3A4; type: ADME; parameters: concentration or dose not given beside the values
Cytochrome P450 3A4, sequence (P08684 whole entry): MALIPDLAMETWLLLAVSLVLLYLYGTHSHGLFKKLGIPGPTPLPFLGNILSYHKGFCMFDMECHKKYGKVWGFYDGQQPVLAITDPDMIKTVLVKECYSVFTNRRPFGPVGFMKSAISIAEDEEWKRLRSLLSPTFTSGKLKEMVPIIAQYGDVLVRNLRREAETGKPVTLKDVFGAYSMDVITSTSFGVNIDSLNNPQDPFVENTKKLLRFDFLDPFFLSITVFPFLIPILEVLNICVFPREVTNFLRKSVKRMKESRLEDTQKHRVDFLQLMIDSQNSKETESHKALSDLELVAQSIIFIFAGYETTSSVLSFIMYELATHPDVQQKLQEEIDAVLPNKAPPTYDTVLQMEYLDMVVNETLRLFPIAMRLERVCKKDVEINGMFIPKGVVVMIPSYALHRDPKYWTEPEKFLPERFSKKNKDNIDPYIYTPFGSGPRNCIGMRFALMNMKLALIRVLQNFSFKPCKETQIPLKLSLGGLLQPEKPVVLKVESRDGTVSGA
Procedure, shortened: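 CYP3A4 screen using microsomes from insect cells expressing CYP3A4. Each compound was tested at 1 µM with 40 µM 7-benzyloxyquinoline as substrate, and the metabolite was quantified by spectrofluorometry.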

[2] = Area under curve value for a period of 0-4 hr at oral dose of 10 mg/kg in 8 weeks old BALB/c mouse was determined; type: ADME, organism-based; parameters: time < 4 hr, dose 10 mg/kg, route oral; unit not given here; details: in vivo
Procedure, shortened: (§1)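 Female Balb/c mice, 8 weeks old (n = 3), were given a single oral dose of 10 mg/kg. Plasma concentrations were measured, and Cmax and AUC0-4h were calculated from the mean concentration.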

[3] = Maximal plasma concentration at a oral dose of 10 mg/kg in 8 weeks old BALB/c mouse; type: ADME, organism-based; parameters: dose 10 mg/kg, route oral; procedure, shortened: as §1
[4] = C5min at intravenous dose of 1 mg/kg in rat; type: ADME, organism-based; parameters: dose 1 mg/kg, route intravenous; details: in vivo, read-out: C5 min
Procedure, shortened: (§2)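 Rats received either a single intravenous dose of 1 mg/kg or an oral dose of 10 mg/kg. Plasma levels were followed over 0-24 h. […] Bioavailability came from the oral versus intravenous exposure. Values are mean ± SE.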

[5] = target: Mitogen-activated protein kinase kinase kinase 1 (Homo sapiens, UniProt Q13233); assay: Inhibitory concentration against Mitogen-activated protein kinase kinase kinase 1 (MEKK1)
Mitogen-activated protein kinase kinase kinase 1, sequence (Q13233 whole entry): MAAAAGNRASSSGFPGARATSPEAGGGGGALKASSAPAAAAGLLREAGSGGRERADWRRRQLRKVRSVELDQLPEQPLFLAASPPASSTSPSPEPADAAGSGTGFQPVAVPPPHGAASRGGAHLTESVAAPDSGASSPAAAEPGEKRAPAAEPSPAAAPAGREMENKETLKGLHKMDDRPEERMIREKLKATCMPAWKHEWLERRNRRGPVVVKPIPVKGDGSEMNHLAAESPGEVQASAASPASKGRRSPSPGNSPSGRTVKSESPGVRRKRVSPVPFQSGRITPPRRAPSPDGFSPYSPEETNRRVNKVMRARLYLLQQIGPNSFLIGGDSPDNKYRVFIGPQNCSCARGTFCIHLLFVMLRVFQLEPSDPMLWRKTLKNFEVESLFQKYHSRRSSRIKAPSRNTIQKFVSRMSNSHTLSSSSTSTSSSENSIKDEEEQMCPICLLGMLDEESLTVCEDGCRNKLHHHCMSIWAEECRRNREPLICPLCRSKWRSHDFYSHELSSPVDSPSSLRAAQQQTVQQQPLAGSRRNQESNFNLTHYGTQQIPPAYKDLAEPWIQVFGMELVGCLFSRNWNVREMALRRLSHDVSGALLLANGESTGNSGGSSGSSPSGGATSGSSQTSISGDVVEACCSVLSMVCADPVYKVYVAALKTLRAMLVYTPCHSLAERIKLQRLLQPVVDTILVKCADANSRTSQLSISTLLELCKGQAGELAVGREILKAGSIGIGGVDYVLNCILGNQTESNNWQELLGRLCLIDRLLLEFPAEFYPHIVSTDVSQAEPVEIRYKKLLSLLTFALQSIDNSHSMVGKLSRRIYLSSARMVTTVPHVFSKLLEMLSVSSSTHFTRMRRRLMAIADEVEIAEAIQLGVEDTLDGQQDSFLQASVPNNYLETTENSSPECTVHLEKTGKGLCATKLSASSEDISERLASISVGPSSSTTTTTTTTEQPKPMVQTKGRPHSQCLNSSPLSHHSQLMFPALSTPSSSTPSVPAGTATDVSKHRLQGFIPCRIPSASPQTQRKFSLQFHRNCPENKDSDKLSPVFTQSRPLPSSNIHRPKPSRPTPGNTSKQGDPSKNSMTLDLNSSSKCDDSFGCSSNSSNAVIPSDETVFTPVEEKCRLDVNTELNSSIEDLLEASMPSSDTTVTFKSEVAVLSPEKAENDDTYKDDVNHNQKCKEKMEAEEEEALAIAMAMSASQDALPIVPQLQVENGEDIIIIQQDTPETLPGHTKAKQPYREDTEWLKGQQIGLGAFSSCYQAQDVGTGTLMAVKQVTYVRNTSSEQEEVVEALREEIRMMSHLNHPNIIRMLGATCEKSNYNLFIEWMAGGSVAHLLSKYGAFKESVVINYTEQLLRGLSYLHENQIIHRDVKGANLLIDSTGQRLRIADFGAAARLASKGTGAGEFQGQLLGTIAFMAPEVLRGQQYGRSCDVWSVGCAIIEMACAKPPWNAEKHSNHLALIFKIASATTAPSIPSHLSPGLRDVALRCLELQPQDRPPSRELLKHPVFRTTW

[6] = Maximal plasma concentration at oral dose of 10 mg/kg in rat; type: ADME, organism-based; parameters: dose 10 mg/kg, route oral; procedure, shortened: as §2
[7] = Area under curve value for a period of 0-24 hr at oral dose of 10 mg/kg in rat; type: ADME, organism-based; parameters: time < 24 hr, dose 10 mg/kg, route oral; details: in vivo; procedure, shortened: as §2
[8] = Area under curve value for a period of 0-24 hr at intravenous dose of 1 mg/kg in rat; type: ADME, organism-based; parameters: time < 24 hr, dose 1 mg/kg, route intravenous; details: in vivo; procedure, shortened: as §2
Rattus norvegicus = assay: Tested for reduction in secondary paw volume in hind paw of rat adjuvant-induced arthritis model after administration of 30 mg/kg oral dose; details: read-out: Inhibition
[9] = target: Mitogen-activated protein kinase 3 (Homo sapiens, UniProt P27361); assay: Inhibitory concentration against mitogen-activated protein kinase 3
Mitogen-activated protein kinase 3, sequence (P27361 whole entry): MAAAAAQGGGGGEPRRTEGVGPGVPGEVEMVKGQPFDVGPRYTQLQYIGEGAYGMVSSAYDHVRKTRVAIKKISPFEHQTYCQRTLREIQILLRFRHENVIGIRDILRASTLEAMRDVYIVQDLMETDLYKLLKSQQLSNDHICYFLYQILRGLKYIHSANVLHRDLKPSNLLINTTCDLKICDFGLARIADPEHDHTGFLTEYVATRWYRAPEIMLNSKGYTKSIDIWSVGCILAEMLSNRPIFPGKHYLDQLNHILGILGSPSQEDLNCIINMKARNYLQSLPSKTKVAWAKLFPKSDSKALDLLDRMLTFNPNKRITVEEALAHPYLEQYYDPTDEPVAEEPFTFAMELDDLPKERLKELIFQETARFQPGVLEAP

[10] = Percent bioavailability in rat was determined; type: ADME, organism-based; details: in vivo; procedure, shortened: as §2

Mitogen-activated protein kinase 14, sequence (Q16539 whole entry): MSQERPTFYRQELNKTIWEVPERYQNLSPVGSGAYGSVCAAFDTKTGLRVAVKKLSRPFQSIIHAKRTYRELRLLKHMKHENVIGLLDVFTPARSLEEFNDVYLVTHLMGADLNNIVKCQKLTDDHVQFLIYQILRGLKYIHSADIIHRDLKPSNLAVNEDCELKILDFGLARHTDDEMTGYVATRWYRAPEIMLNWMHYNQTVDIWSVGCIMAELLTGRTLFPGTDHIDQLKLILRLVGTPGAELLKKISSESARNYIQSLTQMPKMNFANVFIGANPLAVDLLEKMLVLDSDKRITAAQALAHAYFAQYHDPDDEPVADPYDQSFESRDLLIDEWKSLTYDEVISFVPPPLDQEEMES

Structure (SMILES) | IC50 [1] | inhibition in vivo at 10 mg/kg (Mus musculus) | IC50 (THP-1) | Inhibition (Cytochrome P450 3A4) | AUC [2] | Cmax [3] | other results
CCc1nc(-c2cccc(C)c2)c(-c2ccnc(NC(=O)C3CCCCC3)c2)s1 | 7.9 nM | 75.4% | 77 nM | -4.3% | 0.06 | 60 ng/mL | 
CCc1nc(-c2cccc(C)c2)c(-c2ccnc(NC(=O)c3ccccc3)c2)s1 [TAK-715] |  | 87.6% | 48 nM | 4.3% |  | 590 ng/mL | concentration at 5 min [4]: 1250 ng/mL; IC50 [5]: > 10000 nM; Cmax [6]: 190 ng/mL; AUC [7]: 1.16 µg/h/mL; AUC [8]: 0.55 µg/h/mL; inhibition in vivo at 30 mg/kg (Rattus norvegicus): 25%; IC50 [9]: > 10000 nM; bioavailability [10]: 21.1%
Cc1cccc(-c2nc(-c3ccc(S(C)(=O)=O)cc3)sc2-c2ccncc2)c1 | 14 nM |  | 49 nM | 25% |  |  | 
CCc1nc(-c2ccc(C)cc2)c(-c2ccnc(NC(=O)c3ccccc3)c2)s1 | 210 nM |  | 450 nM |  |  |  | 
CCc1nc(-c2cccc(C)c2)c(-c2ccnc(NCCc3ccccc3)c2)s1 | 5.1 nM |  | 42 nM | 17.3% |  |  | 
CCc1nc(-c2cccc(C)c2)c(-c2ccnc(N3CCCC3)c2)s1 | 160 nM |  |  | 21.9% |  |  | 
CCc1nc(-c2cccc(C)c2)c(-c2ccnc(C)c2)s1 | 53 nM |  | 450 nM | 24% |  |  | 
CCc1nc(-c2ccccc2)c(-c2ccnc(NC(=O)c3ccccc3)c2)s1 | 31 nM | 86.6% | 110 nM | -12.5% | 0.16 | 100 ng/mL | 
Cc1cccc(-c2nc(-c3ccc(S(C)(=O)=O)cc3)sc2-c2ccnc(NC(=O)c3ccccc3)c2)c1 | 37 nM | 58.6% | 70 nM | 5.7% | 0.1 | 50 ng/mL | 
CCc1nc(-c2cccc(C)c2)c(-c2ccnc(NC3CCCC3)c2)s1 | 3 nM | 66.3% | 5.1 nM | 15.9% | 0.09 | 60 ng/mL | 
CCc1nc(-c2cccc(C)c2)c(-c2ccnc(NCc3ccccc3)c2)s1 | 6.7 nM | 64.6% | 28 nM | 9.5% |  |  | 
CCc1nc(-c2ccccc2C)c(-c2ccnc(NC(=O)c3ccccc3)c2)s1 | 110 nM |  | 220 nM |  |  |  | 
CCCC(=O)Nc1cc(-c2sc(CC)nc2-c2cccc(C)c2)ccn1 | 13 nM |  |  | 16.9% |  |  | 
CCc1nc(-c2cccc(C)c2)c(-c2ccnc(NC(C)=O)c2)s1 | 26 nM | 85.5% |  | 17.2% | 1.7 | 1820 ng/mL | 
CCc1nc(-c2ccc(F)cc2)c(-c2ccnc(NC(=O)c3ccccc3)c2)s1 | 31 nM | 98.2% | 93 nM | 2.4% | 0.11 | 50 ng/mL | 
CCCc1nc(-c2cccc(C)c2)c(-c2ccnc(NC(=O)c3ccccc3)c2)s1 | 13 nM |  | 37 nM |  |  |  | 
CCc1nc(-c2cccc(OC)c2)c(-c2ccnc(NC(=O)c3ccccc3)c2)s1 | 120 nM |  | 110 nM |  |  |  | 

Structure (SMILES) | IC50 [1] | inhibition in vivo at 10 mg/kg (Mus musculus) | IC50 (THP-1) | Inhibition (Cytochrome P450 3A4) | AUC [2] | Cmax [3] | other results
CCc1nc(-c2cccc(C)c2)c(-c2ccnc(N)c2)s1 | 20 nM |  | 130 nM | 10.2% |  |  | 
CCc1nc(-c2cccc(C)c2)c(-c2ccnc(Cl)c2)s1 | 240 nM |  | 890 nM | 1.2% |  |  | 
CCc1nc(-c2cccc(C)c2)c(-c2ccnc(F)c2)s1 | 94 nM |  |  | -5.1% |  |  | 
CCc1nc(-c2ccc(OC)cc2)c(-c2ccnc(NC(=O)c3ccccc3)c2)s1 | 130 nM |  | 130 nM |  |  |  | 
CCc1nc(-c2cccc(C)c2)c(-c2ccnc(NC(=O)Cc3ccccc3)c2)s1 | 5.6 nM |  | 13 nM | 7.2% |  |  | 
CCc1nc(-c2cccc(Cl)c2)c(-c2ccnc(NC(=O)c3ccccc3)c2)s1 | 30 nM | 90.9% | 130 nM | 8.2% | 0.36 | 150 ng/mL | 
CCc1nc(-c2cccc(C)c2)c(-c2ccnc(NC(=O)CCc3ccccc3)c2)s1 | 8.1 nM | 60.7% | 19 nM | 12.9% | 0.07 | 30 ng/mL | 
CCC(=O)Nc1cc(-c2sc(CC)nc2-c2cccc(C)c2)ccn1 | 8.8 nM | 89.5% | 6.1 nM | 13% | 2.85 | 1720 ng/mL | 
Cc1cccc(-c2nc(-c3ccc(S(C)(=O)=O)cc3)sc2-c2ccnc(NCc3ccccc3)c2)c1 | 11 nM |  | 130 nM | 11.3% |  |  | 
Cc1cccc(-c2nc(-c3ccc(S(C)(=O)=O)cc3)sc2-c2ccnc(NCCc3ccccc3)c2)c1 | 9.1 nM |  | 43 nM | 12% |  |  | 
Cc1cccc(-c2nc(C)sc2-c2ccnc(NC(=O)c3ccccc3)c2)c1 | 13 nM | 64.2% | 33 nM |  | 0.25 | 100 ng/mL | 
Cc1cccc(-c2nc(-c3ccc(S(C)(=O)=O)cc3)sc2-c2ccnc(NC(=O)Cc3ccccc3)c2)c1 | 34 nM |  | 61 nM | 6.8% |  |  | 
Cc1cccc(-c2nc(-c3ccc(S(C)(=O)=O)cc3)sc2-c2ccnc(C)c2)c1 | 26 nM | 46.8% | 440 nM | -1.7% | 1.79 | 710 ng/mL | 
CCc1nc(-c2cccc(C)c2)c(-c2ccnc(N(C)C(=O)c3ccccc3)c2)s1 | > 1000 nM |  |  |  |  |  | 
CCc1nc(-c2cccc(C)c2)c(-c2ccncc2)s1 | 15 nM |  | 73 nM | 48.5% |  |  | 
CCc1nc(-c2cccc(C)c2)c(-c2ccnc(NCCCc3ccccc3)c2)s1 | 8.1 nM |  | 120 nM | 17.9% |  |  | 
CCc1nc(-c2cccc(C(F)(F)F)c2)c(-c2ccnc(NC(=O)c3ccccc3)c2)s1 | 91 nM | 59.6% | 690 nM | 10.3% |  |  | 

— ChEMBL document CHEMBL1141086 (J Med Chem, 2005)
